Experimental data as given in ChEMBL document CHEMBL1128362, “Structure-activity relationships of 9-alkyladenine and ribose-modified adenosine derivatives at rat A3 adenosine receptors” (J Med Chem, 1995).
“And” between values parts separate entries of the source, which are not always exact repeats. Equal entries are not always repeated.

Experiments:
[1] = biological target: Adenosine receptors; A1 & A3 (Rattus norvegicus) (UniProt P25099+P28647); test: Ratio of the binding affinities against rat brain A1 and A3 receptors, KiA1/KiA3.
[2] = biological target: Adenosine receptor A2a and A3 (Rattus norvegicus) (UniProt P30543+P28647); test: Ratio of the binding affinities against rat brain A2a and A3 receptors, KiA2a/KiA3.
Chain of Adenosine receptor A2a and A3 (Rattus norvegicus) (P30543 whole entry, looked up, one chain of several): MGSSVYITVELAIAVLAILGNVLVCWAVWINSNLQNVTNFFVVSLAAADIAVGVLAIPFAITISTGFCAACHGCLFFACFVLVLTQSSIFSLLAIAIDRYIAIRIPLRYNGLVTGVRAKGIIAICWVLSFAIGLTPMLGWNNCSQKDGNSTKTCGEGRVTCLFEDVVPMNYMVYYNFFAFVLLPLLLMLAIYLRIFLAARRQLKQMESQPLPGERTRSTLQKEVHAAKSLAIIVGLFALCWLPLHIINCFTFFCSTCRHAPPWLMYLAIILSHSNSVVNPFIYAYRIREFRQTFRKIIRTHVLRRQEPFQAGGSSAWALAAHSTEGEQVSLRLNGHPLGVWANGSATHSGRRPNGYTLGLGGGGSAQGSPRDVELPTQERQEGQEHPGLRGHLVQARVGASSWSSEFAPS

[3] = biological target: T1, Adenosine receptor A3 (Rattus norvegicus) (UniProt P28647); test: Ability to inhibit the adenylyl cyclase in CHO cells stably transfected with rat Adenosine A3 receptor at the concentration of 100 uM; type: cell-based
T1 sequence (whole entry): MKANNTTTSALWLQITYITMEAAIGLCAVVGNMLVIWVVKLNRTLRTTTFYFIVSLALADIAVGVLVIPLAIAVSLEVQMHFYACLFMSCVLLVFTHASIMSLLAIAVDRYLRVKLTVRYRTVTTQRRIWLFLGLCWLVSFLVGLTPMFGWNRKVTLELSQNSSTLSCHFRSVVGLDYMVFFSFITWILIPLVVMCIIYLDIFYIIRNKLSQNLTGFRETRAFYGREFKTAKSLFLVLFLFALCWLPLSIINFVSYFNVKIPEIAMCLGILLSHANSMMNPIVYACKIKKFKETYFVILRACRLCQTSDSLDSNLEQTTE
Outline: (§1)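 Adenylyl cyclase activity measured in membranes of CHO cells stably transfected with rat brain A3 receptor, following an earlier published method. […] Untransfected CHO cell membranes served as the control.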

[4] = biological target: T1, Adenosine receptor A3 (Rattus norvegicus); test: Ability to inhibit the adenylyl cyclase in CHO cells stably transfected with rat Adenosine A3 receptor at the concentration of 20(uM); type: cell-based; outline: as §1
[5] = biological target: T1, Adenosine receptor A3 (Rattus norvegicus); test: Ratio of the concentration (20 uM) effecting adenylyl cyclase and binding affinity against rat brain A3 receptors
Outline: (§2)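 This ratio is the adenylyl cyclase test concentration (20, 40 or 100 µM) divided by the A3 Ki. The Ki came from [125I]AB-MECA displacement in membranes of CHO cells expressing rat A3 receptor.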

[6] = biological target: T1, Adenosine receptor A3 (Rattus norvegicus); test: Ratio of the concentration (100 uM) effecting adenylyl cyclase and binding affinity against rat brain A3 receptors.; outline: as §2
[7] = biological target: Adenosine receptor A2a (Rattus norvegicus) (UniProt P30543); test: Binding affinity against Adenosine A2A receptor from rat brain; parameters: concentration or dose not given beside the values; settings: concentration not given here
Chain of Adenosine receptor A2a (Rattus norvegicus) (P30543 whole entry): as the sequence (P30543 whole entry, looked up, one chain of several) above
Outline: (§3)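 Rat A1 receptors came from cerebral cortical membranes with [3H]R-PIA, and rat A2a receptors came from striatal membranes with [3H]CGS 21680. Membranes were pretreated with adenosine deaminase (2 U/mL) for 30 min at 37 °C. Nonspecific binding was defined by 2-chloroadenosine at 10 µM (A1) and 200 µM (A2a).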

[8] = biological target: T2, Adenosine receptor A1 (Rattus norvegicus) (UniProt P25099); test: Inhibition of Adenosine A1 receptor from rat brain.; settings: concentration not given here; outline: as §3
T2 sequence (whole entry): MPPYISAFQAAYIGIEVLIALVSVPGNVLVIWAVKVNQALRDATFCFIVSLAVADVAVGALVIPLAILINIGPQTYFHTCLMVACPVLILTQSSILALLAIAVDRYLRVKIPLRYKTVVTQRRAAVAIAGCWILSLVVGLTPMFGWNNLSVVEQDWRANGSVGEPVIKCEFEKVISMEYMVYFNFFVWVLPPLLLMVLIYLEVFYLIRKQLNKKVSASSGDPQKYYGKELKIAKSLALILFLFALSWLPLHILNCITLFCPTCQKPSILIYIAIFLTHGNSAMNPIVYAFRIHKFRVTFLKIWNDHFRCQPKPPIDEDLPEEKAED

[9] = biological target: T1, Adenosine receptor A3 (Rattus norvegicus); test: Ability to inhibit the adenylyl cyclase in CHO cells stably transfected with rat Adenosine A3 receptor at the concentration of 40(uM); type: cell-based; outline: as §1
Adenosine receptor A3 = biological target: T3, Adenosine receptor A3 (Rattus norvegicus, UniProt P28647); test: Binding affinity against adenosine A3 receptor (rat) stably expressed in CHO cell membranes.
T3 sequence (P28647 whole entry): T1 sequence (whole entry)
Outline: (§4)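 Rat brain A3 receptor was stably expressed in CHO cell membranes and labelled with [125I]AB-MECA at 0.3 nM final, in 50 mM Tris/10 mM MgCl2/1 mM EDTA, pH 8.26. Inhibitors were in DMSO, at no more than 2% final. Incubation was 1 h at 37 °C in duplicate, ended by filtration. Nonspecific binding was defined by 200 µM NECA.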

Adenosine receptor A1 = biological target: T4, Adenosine receptor A1 (Rattus norvegicus, UniProt P25099); test: Binding affinity against adenosine A1 receptor from rat brain.
T4 sequence (P25099 whole entry): T2 sequence (whole entry)

[10] = biological target: T1, Adenosine receptor A3 (Rattus norvegicus); test: Ratio of the concentration (40 uM) effecting adenylyl cyclase and binding affinity against rat brain A3 receptors.; outline: as §2
[11] = biological target: T1, Adenosine receptor A3 (Rattus norvegicus); test: Agonist elicited inhibition of adenylyl cyclase via rat Adenosine A3 receptor in transfected CHO cells and effect on IB-MECA was determined from dose response curves at the concentration of 40(uM); type: functional, cell-based
Outline: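 CHO cell membranes stably transfected with rat A3 receptor were used to test for antagonism. Adenylyl cyclase inhibition was elicited by the A3 agonist IB-MECA across a dose-response curve, and test agent at 40 or 100 µM was checked for reversal of the agonist-induced inhibition. The cyclase measurement followed a previously described method.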

[12] = biological target: T1, Adenosine receptor A3 (Rattus norvegicus); test: Inhibition of Adenosine A3 receptor from rat brain; settings: concentration not given here; outline: as §4
Adenosine receptor A2a = Adenosine receptor A2a (Rattus norvegicus, UniProt P30543); test: Binding affinity against adenosine A2A receptor from rat brain.
Chain of Adenosine receptor A2a (P30543 whole entry): as the sequence (P30543 whole entry, looked up, one chain of several) above

[13] = biological target: T1, Adenosine receptor A3 (Rattus norvegicus); settings: CHO

## CNC(=O)[C@@H]1C[C@@H](OS(C)(=O)=O)[C@H](n2cnc3c(NCc4cccc(I)c4)nc(Cl)nc32)O1
[1]
  Ratio: 0.18
[2]
  Ratio: 5.8

## CNC(=O)[C@@H]1C[C@H](N=[N+]=[N-])[C@H](n2cnc3c(NCc4cccc(I)c4)nc(Cl)nc32)O1
[3]
  inhibition: 27.8%
[4]
  inhibition: 25.7% and 18%
[5]
  Ratio: 3.3
[1]
  Ratio: 0.067
[2]
  Ratio: 4.7
[6]
  Ratio: 17

## Cn1cnc2c(NCc3cccc(I)c3)nc(Cl)nc21
[1]
  Ratio: 0.0088
[2]
  Ratio: 0.053

## Cn1cnc2c(NCc3cccc(I)c3)nc(NN)nc21
[1]
  Ratio: 0.05
[2]
  Ratio: 0.18

## O=C(O)Cn1cnc2c(NCc3cccc(I)c3)ncnc21
[7]
  inhibition: 9%
[8]
  inhibition: 17%

## Nc1nc(Cl)nc2c1ncn2[C@@H]1O[C@H](CO)[C@@H](O)[C@@H]1O
[9]
  inhibition: 16.1%
Adenosine receptor A3
  Ki: 14 µM
Adenosine receptor A1
  Ki: 24.2 µM

## COc1nc(NCc2cccc(I)c2)c2ncn(C)c2n1
[1]
  Ratio: 0.027
[2]
  Ratio: 0.068

## CNC(=O)[C@@H]1CC[C@H](n2cnc3c(NCc4ccccc4)nc(Cl)nc32)O1
[9]
  inhibition: 7.5% and 10.8%
[10]
  Ratio: 1.3
[1]
  Ratio: 0.37
[2]
  Ratio: 7.1
[11]
  Effect: 0

## CNC(=O)[C@H]1C[C@@H](n2cnc3c(NCc4cccc(I)c4)ncnc32)[C@H](O)[C@@H]1O
Adenosine receptor A3
  Ki: 19.5 µM
[7]
  inhibition: 28.5%
[1]
  Ratio: 1.8
[2]
  Ratio: > 1
Adenosine receptor A1
  Ki: 35.9 µM

## CCn1cnc2c(NC3CCCC3)ncnc21
[12]
  inhibition: 30%
[1]
  Ratio: < 1
[2]
  Ratio: < 1

## OC[C@@H](O)Cn1cnc2c(NCc3cccc(I)c3)ncnc21
[1]
  Ratio: 0.55
[2]
  Ratio: 0.76

## CN(C)c1nc(NCc2cccc(I)c2)c2ncn(C)c2n1
[1]
  Ratio: 0.099
[2]
  Ratio: 0.66

## CNC(=O)[C@@H]1C[C@@H](F)[C@H](n2cnc3c(NCc4cccc(I)c4)nc(Cl)nc32)O1
[3]
  inhibition: 11.2%
Adenosine receptor A2a
  Ki: 98 µM
Adenosine receptor A3
  Ki: 17.8 µM
[1]
  Ratio: 0.08
[2]
  Ratio: 5.5
Adenosine receptor A1
  Ki: 1.42 µM
[6]
  Ratio: 5.6

## CNC(=O)[C@@H]1C[C@@H](O)[C@H](n2cnc3c(NCc4cccc(I)c4)nc(Cl)nc32)O1
[9]
  inhibition: 35.2%
[10]
  Ratio: 1200
[1]
  Ratio: 31
[2]
  Ratio: 140
[6]
  Ratio: 3000

## CSc1nc(NCc2cccc(I)c2)c2ncn(C[C@H](O)CO)c2n1
[9]
  inhibition: 5.5% and 7.3%
Adenosine receptor A2a
  Ki: 78.9 µM
Adenosine receptor A3
  Ki: 8.59 µM
[10]
  Ratio: 4.6
[1]
  Ratio: 0.16
[2]
  Ratio: 9.2
Adenosine receptor A1
  Ki: 1.34 µM
[13]
  Effect: 0

## CNC(=O)[C@@H]1C[C@@H](OC(C)=O)[C@H](n2cnc3c(NCc4cccc(I)c4)nc(Cl)nc32)O1
[4]
  inhibition: 12.7%
[5]
  Ratio: 320
[1]
  Ratio: 12
[2]
  Ratio: 250
